pIC50: −log10 of the molar value. Activity calls are given as the source filed them. The calls are words filed in the database; no cut-off is given here.
Assays:
[1] = target: T1, Nucleotide-binding oligomerization domain-containing protein 2 (Homo sapiens, UniProt Q9HC29); assay: Inhibition of MDP-induced human NOD2 signaling expressed in HEK-Blue cells preincubated for 3 hrs followed by MDP-stimulation for 20 hrs by spectrophotometry based SEAP reporter gene assay; type: cell-based
[2] = target: T1, Nucleotide-binding oligomerization domain-containing protein 2; assay: Activation of human NOD2 signaling expressed in HEK-Blue cells incubated for 3 hrs by spectrophotometry based SEAP reporter gene assay; type: cell-based
[3] = tested on: Lewis lung carcinoma cell line; assay: Antitumor activity against mouse LLC cells implanted in iv dosed C57BL/6N mouse assessed as tumor growth inhibition; type: functional, organism-based
[4] = Cytotoxicity against HEK-Blue cells expressing human NOD2 assessed as reduction in cell growth at 1.5625 to 50000 nM incubated for 3 hrs by SRB assay; type: cell-based; settings: 50 µM
[5] = Cytotoxicity against HEK-Blue cells expressing human NOD2 assessed as reduction in cell growth at 1.5625 to 50000 nM preincubated for 3 hrs followed by MDP-stimulation for 20 hrs by SRB assay; type: cell-based; settings: 50 µM
[6] = Tmax in tumor of LLC tumor bearing C57BL/6N mouse at 18 mg/kg, iv by LC-MS/MS analysis; type: ADME, organism-based, Neoplasm
Summary of the method: (§1)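 Mice bearing LLC tumors were given a single iv injection at equimolar doses: the conjugate at 30 mg/kg or paclitaxel at 18 mg/kg. Tumor tissue was sampled over time. Intact conjugate, released paclitaxel and MDA-linker were quantified in tumor tissue (nmol/g). Tmax and Cmax were taken from tumor concentration profiles, n=5 per group.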

[7] = Cmax in tumor of LLC tumor bearing C57BL/6N mouse at 18 mg/kg, iv by LC-MS/MS analysis; type: ADME, organism-based, Neoplasm; parameters: dose 18 mg/kg, route intravenous; settings: in vivo
Summary of the method: (§2)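 Tumour-tissue pharmacokinetics in LLC tumour-bearing mice after a single iv injection of PTX at 18 mg/kg, equimolar to the conjugate at 30 mg/kg. Analyte concentrations were measured in tumour tissue over time (n=5 mice). Tmax is given in h and Cmax in nmol/g.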

[8] = AUC (0 to t) in tumor of LLC tumor bearing C57BL/6N mouse at 18 mg/kg, iv up to 24 hrs by LC-MS/MS analysis; type: ADME, organism-based, Neoplasm; settings: in vivo; summary of the method: as §2
[9] = Drug level in tumor of LLC tumor bearing C57BL/6N mouse treated with MTC-220 at 30 mg/kg, iv up to 24 hrs by LC-MS/MS analysis relative to paclitaxel alone; type: ADME, organism-based, Neoplasm; settings: in vivo; summary of the method: as §1
[10] = Cmax in tumor of LLC tumor bearing C57BL/6N mouse at 30 mg/kg, iv by LC-MS/MS analysis; type: ADME, organism-based, Neoplasm; parameters: dose 30 mg/kg, route intravenous; settings: in vivo
Summary of the method: (§3)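 LLC tumor-bearing mice received a single iv injection at 30 mg/kg; tumor tissue was sampled over time and assayed for intact conjugate and its metabolites PTX and MDA-linker. Tmax in h and Cmax in nmol/g tumor were reported, n=5 mice.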

[11] = AUC (0 to t) in tumor of LLC tumor bearing C57BL/6N mouse at 30 mg/kg, iv up to 24 hrs by LC-MS/MS analysis; type: ADME, organism-based, Neoplasm; settings: in vivo; summary of the method: as §3
[12] = Tmax in tumor of LLC tumor bearing C57BL/6N mouse assessed as paclitaxel level at 30 mg/kg, iv by LC-MS/MS analysis; type: ADME, organism-based, Neoplasm; settings: in vivo; summary of the method: as §3
[13] = Cmax in tumor of LLC tumor bearing C57BL/6N mouse assessed as paclitaxel level at 30 mg/kg, iv by LC-MS/MS analysis; type: ADME, organism-based, Neoplasm; parameters: dose 30 mg/kg, route intravenous; settings: in vivo; summary of the method: as §3
[14] = AUC (0 to t) in tumor of LLC tumor bearing C57BL/6N mouse assessed as paclitaxel level at 30 mg/kg, iv up to 24 hrs by LC-MS/MS analysis; type: ADME, organism-based, Neoplasm; settings: in vivo; summary of the method: as §3
[15] = Tmax in tumor of LLC tumor bearing C57BL/6N mouse assessed as MDA-linker level at 30 mg/kg, iv by LC-MS/MS analysis; type: ADME, organism-based, Neoplasm; settings: in vivo; summary of the method: as §3
[16] = Cmax in tumor of LLC tumor bearing C57BL/6N mouse assessed as MDA-linker level at 30 mg/kg, iv by LC-MS/MS analysis; type: ADME, organism-based, Neoplasm; parameters: dose 30 mg/kg, route intravenous; settings: in vivo; summary of the method: as §3
[17] = AUC (0 to t) in tumor of LLC tumor bearing C57BL/6N mouse assessed as MDA-linker level at 30 mg/kg, iv up to 24 hrs by LC-MS/MS analysis; type: ADME, organism-based, Neoplasm; settings: in vivo; summary of the method: as §3
[18] = Cytotoxicity against HEK-Blue cells expressing human NOD2 assessed as reduction in cell growth at 0.3125 to 10000 nM incubated for 3 hrs by SRB assay; type: cell-based; settings: 10 µM
[19] = target: T1, Nucleotide-binding oligomerization domain-containing protein 2; assay: Inhibition of NOD2 signaling in human PBMC derived macrophages assessed as inhibition of MDP-induced IL-6 mRNA expression at 1 to 10 uM preincubated for 1 hr followed by MDP-stimulation for 90 mins by RT-PCR method
[20] = target: T1, Nucleotide-binding oligomerization domain-containing protein 2; assay: Inhibition of MDP-stimulated human NOD2 activation expressed in HEK-Blue cells assessed as reduction in NOD2-mediated MAPK signaling by measuring decrease in phosphorylated p38 level preincubated for 1 hr followed by MDP-stimulation for 1 hr by Western blot method; type: cell-based
[21] = target: T1, Nucleotide-binding oligomerization domain-containing protein 2; assay: Inhibition of MDP-stimulated human NOD2 activation expressed in HEK-Blue cells assessed as reduction in NOD2-mediated NF-kB signaling by measuring decrease in phosphorylated RIP2 level preincubated for 1 hr followed by MDP-stimulation for 1 hr by Western blot method; type: cell-based
[22] = target: T1, Nucleotide-binding oligomerization domain-containing protein 2; assay: Inhibition of MDP-stimulated human NOD2 activation expressed in HEK-Blue cells assessed as reduction in NOD2-mediated MAPK signaling by measuring decrease in phosphorylated ERK1/2 level preincubated for 1 hr followed by MDP-stimulation for 1 hr by Western blot method; type: cell-based
[23] = target: T1, Nucleotide-binding oligomerization domain-containing protein 2; assay: Inhibition of MDP-stimulated human NOD2 activation expressed in HEK-Blue cells assessed as reduction in NOD2-mediated MAPK signaling by measuring decrease in phosphorylated JNK level preincubated for 1 hr followed by MDP-stimulation for 1 hr by Western blot method; type: cell-based
[24] = target: T1, Nucleotide-binding oligomerization domain-containing protein 2; assay: Inhibition of MDP-stimulated human NOD2 activation expressed in HEK-Blue cells assessed as reduction in NOD2-mediated NF-kB signaling by measuring decrease in IkBalpha level preincubated for 1 hr followed by MDP-stimulation for 1 hr by Western blot method; type: cell-based
[25] = target: T1, Nucleotide-binding oligomerization domain-containing protein 2; assay: Inhibition of MDP-stimulated NOD2 activation in human PBMC derived macrophages assessed as reduction in NOD2-mediated NF-kB signaling by measuring decrease in phosphorylated RIP2 level preincubated for 1 hr followed by MDP-stimulation for 1 hr by Western blot method
[26] = target: T1, Nucleotide-binding oligomerization domain-containing protein 2; assay: Inhibition of MDP-stimulated NOD2 activation in human PBMC derived macrophages assessed as reduction in NOD2-mediated MAPK signaling by measuring decrease in phosphorylated ERK1/2 level preincubated for 1 hr followed by MDP-stimulation for 1 hr by Western blot method
[27] = target: T1, Nucleotide-binding oligomerization domain-containing protein 2; assay: Inhibition of MDP-stimulated NOD2 activation in human PBMC derived macrophages assessed as reduction in NOD2-mediated MAPK signaling by measuring decrease in phosphorylated p38 level preincubated for 1 hr followed by MDP-stimulation for 1 hr by Western blot method
[28] = target: T1, Nucleotide-binding oligomerization domain-containing protein 2; assay: Inhibition of MDP-stimulated NOD2 activation in human PBMC derived macrophages assessed as reduction in NOD2-mediated MAPK signaling by measuring decrease in phosphorylated JNK level preincubated for 1 hr followed by MDP-stimulation for 1 hr by Western blot method
[29] = target: T1, Nucleotide-binding oligomerization domain-containing protein 2; assay: Inhibition of MDP-stimulated NOD2 activation in human PBMC derived macrophages assessed as reduction in NOD2-mediated NF-kB signaling by measuring decrease in IkBalpha level preincubated for 1 hr followed by MDP-stimulation for 1 hr by Western blot method
[30] = target: Receptor-interacting serine/threonine-protein kinase 2 (Homo sapiens) (UniProt O43353); assay: Inhibition of recombinant human N-terminal GST-tagged RIP2 (1 to 299 residues) expressed in baculovirus infected Sf9 cells at 10 uM using MBP as substrate incubated for 60 mins in presence of ATP by ADP-Glo assay
[31] = target: T1, Nucleotide-binding oligomerization domain-containing protein 2; assay: Inhibition of His-tagged and FLAG-tagged NOD2 (unknown origin) self-oligomerization expressed in HEK293T cells at 10 uM preincubated for 1 hr followed by MDP stimulation for 15 mins by co-immunoprecipitation assay; type: cell-based
[32] = target: T1, Nucleotide-binding oligomerization domain-containing protein 2; assay: Inhibition of MDP-induced human NOD2 signaling expressed in HEK-Blue cells at 10 uM preincubated for 3 hrs followed by MDP-stimulation for 20 hrs by spectrophotometry based SEAP reporter gene assay relative to control; type: cell-based
[33] = tested on: Lewis lung carcinoma cell line; assay: (§4) Potentiation of paclitaxel-induced antitumor activity against mouse LLC cells implanted in C57BL/6N mouse assessed as reduction in tumor weight at 30 mg/kg, iv administered once in every two days and paclitaxel treatment once in every four days measured 4 weeks after implantation; type: functional, organism-based
[34] = tested on: Lewis lung carcinoma cell line; assay: as §4, with “inhibition of lung” for “reduction in”, “metastasis” for “weight”, “implantation relative to control” for “implantation”; type: functional
[35] = tested on: Lewis lung carcinoma cell line; assay: Antitumor activity against mouse LLC cells implanted in C57BL/6N mouse assessed as inhibition of lung tumor metastasis at 30 mg/kg, iv administered once in every two days measured 4 weeks after implantation; type: functional, organism-based
[36] = tested on: Lewis lung carcinoma cell line; assay: Antitumor activity against mouse LLC cells implanted in C57BL/6N mouse assessed as reduction in tumor weight at 30 mg/kg, iv administered once in every two days measured 4 weeks after implantation; type: functional, organism-based
[37] = Cytotoxicity against HEK-Blue cells expressing human NOD2 assessed as reduction in cell growth at 0.3125 to 10000 nM preincubated for 3 hrs followed by MDP-stimulation for 20 hrs by SRB assay; type: cell-based; settings: 10 µM

T1 sequence (Q9HC29 whole entry, the tested form may be a part): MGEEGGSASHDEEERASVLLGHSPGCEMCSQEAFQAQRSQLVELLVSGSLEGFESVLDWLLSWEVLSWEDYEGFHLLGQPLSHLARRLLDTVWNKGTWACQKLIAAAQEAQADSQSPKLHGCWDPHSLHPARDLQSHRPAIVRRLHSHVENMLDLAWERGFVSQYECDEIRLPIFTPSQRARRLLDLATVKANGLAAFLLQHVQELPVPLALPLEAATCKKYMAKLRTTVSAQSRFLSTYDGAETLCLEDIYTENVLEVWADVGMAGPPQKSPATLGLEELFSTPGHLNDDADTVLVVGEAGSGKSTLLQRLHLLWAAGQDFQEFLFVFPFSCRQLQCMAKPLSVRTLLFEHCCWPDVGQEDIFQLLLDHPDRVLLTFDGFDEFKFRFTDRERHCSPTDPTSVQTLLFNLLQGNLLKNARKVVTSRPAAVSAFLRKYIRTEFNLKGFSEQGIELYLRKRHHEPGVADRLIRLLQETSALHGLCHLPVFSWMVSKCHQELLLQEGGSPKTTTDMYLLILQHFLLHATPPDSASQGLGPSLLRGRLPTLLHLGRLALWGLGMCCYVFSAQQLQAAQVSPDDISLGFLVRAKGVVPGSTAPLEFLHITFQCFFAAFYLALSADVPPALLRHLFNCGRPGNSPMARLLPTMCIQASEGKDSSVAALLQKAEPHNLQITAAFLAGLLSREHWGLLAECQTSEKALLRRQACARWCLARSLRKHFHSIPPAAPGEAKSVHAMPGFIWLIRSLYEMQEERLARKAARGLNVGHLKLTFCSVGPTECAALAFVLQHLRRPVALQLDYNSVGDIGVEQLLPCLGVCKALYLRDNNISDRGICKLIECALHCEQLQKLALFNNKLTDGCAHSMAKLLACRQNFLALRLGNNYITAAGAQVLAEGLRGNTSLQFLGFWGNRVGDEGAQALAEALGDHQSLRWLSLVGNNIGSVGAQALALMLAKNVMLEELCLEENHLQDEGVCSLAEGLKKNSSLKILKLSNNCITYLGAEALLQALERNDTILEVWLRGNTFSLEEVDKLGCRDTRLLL
Receptor-interacting serine/threonine-protein kinase 2 (Homo sapiens), sequence (O43353 whole entry, the tested form may be a part): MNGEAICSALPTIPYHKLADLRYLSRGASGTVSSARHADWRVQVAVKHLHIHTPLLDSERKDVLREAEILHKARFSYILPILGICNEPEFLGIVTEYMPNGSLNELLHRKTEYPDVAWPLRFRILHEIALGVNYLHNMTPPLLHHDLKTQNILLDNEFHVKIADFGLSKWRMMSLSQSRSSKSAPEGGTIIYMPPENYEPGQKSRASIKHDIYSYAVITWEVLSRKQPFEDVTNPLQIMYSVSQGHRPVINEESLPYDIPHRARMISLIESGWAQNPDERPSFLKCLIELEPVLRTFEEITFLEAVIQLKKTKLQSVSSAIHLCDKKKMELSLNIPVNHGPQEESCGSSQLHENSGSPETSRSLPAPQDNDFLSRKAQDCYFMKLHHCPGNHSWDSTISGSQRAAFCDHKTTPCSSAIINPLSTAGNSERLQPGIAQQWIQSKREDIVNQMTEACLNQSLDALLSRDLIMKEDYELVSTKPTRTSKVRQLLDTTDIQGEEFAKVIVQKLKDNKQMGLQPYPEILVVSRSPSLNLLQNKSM

C[C@H](NC(=O)/C=C/c1ccc(Cl)cc1)C(=O)N[C@H](CCC(=O)N[C@@H](CCCCNC(=O)CCC(=O)O)C(N)=O)C(N)=O
inhibition activity call (active/not active) [1]: inactive
Activity [2]: inactive
TGI [3]: inactive
Activity [4]: Non-Toxic
Activity [5]: Non-Toxic

CC(=O)O[C@H]1C(=O)[C@@]2(C)[C@H]([C@H](OC(=O)c3ccccc3)[C@]3(O)C[C@H](OC(=O)[C@H](O)[C@@H](NC(=O)c4ccccc4)c4ccccc4)C(C)=C1C3(C)C)[C@]1(OC(C)=O)CO[C@@H]1C[C@@H]2O [PACLITAXEL]
Tmax [6]: 1.05 h
Cmax [7]: 4.85 nmol/g
AUCt [8]: 46.62 nmol·h/g
fold change (FC) [9]: 2
pIC50 [1]: 5.10

CC(=O)O[C@H]1C(=O)[C@@]2(C)[C@H]([C@H](OC(=O)c3ccccc3)[C@]3(O)C[C@H](OC(=O)[C@H](OC(=O)CCC(=O)NCCCC[C@H](NC(=O)CC[C@@H](NC(=O)[C@H](C)NC(=O)/C=C/c4ccc(Cl)cc4)C(N)=O)C(N)=O)[C@@H](NC(=O)c4ccccc4)c4ccccc4)C(C)=C1C3(C)C)[C@]1(OC(C)=O)CO[C@@H]1C[C@@H]2O
Cmax [10]: 15.39 nmol/g
AUCt [11]: 211.02 nmol·h/g
Tmax [12]: 12 h
Cmax [13]: 5.83 nmol/g
AUCt [14]: 89.63 nmol·h/g
Tmax [15]: 10.4 h
Cmax [16]: 1.01 nmol/g
AUCt [17]: 16.27 nmol·h/g

CC(=O)O[C@H]1C(=O)[C@@]2(C)[C@H]([C@H](OC(=O)c3ccccc3)[C@]3(O)C[C@H](OC(=O)[C@H](OCCC(=O)NCCCC[C@H](NC(=O)CC[C@@H](NC(=O)[C@H](C)NC(=O)/C=C/c4ccc(Cl)cc4)C(N)=O)C(N)=O)[C@@H](NC(=O)c4ccccc4)c4ccccc4)C(C)=C1C3(C)C)[C@]1(OC(C)=O)CO[C@@H]1C[C@@H]2O
inhibition activity call (active/not active) [1]: Active
Activity [18]: Non-Toxic
inhibition [19]: Active
inhibition [20]: Dose-dependent effect
inhibition [21]: Dose-dependent effect
inhibition [22]: Dose-dependent effect
inhibition [23]: Dose-dependent effect
inhibition [24]: Dose-dependent effect
inhibition [25]: Dose-dependent effect
inhibition [26]: Dose-dependent effect
inhibition [27]: Dose-dependent effect
inhibition [28]: Dose-dependent effect
inhibition [29]: Dose-dependent effect
inhibition [30]: inactive
inhibition [31]: Active
inhibition [32]: 50%
TGI [33]: Active
fold change (FC) [34]: 2
inhibition [35]: inactive
TGI [36]: inactive
Activity [37]: Non-Toxic

— ChEMBL document CHEMBL3992526, “Antagonizing NOD2 Signaling with Conjugates of Paclitaxel and Muramyl Dipeptide Derivatives Sensitizes Paclitaxel Therapy and Significantly Prevents Tumor Metastasis” (J Med Chem, 2017)
